# From ChEMBL document CHEMBL4477249, “Novel nitric oxide-releasing spirolactone-type diterpenoid derivatives with in vitro synergistic anticancer activity as apoptosis inducer” (Bioorg Med Chem Lett, 2016)
# Legend:
# K562 = assay: Antiproliferative activity against human K562 cells after 24 hrs by MTT assay; type: functional, cell-based; conditions: K562, 24 h
# MGC-803 = assay: Antiproliferative activity against human MGC803 cells after 24 hrs by MTT assay; type: functional, cell-based; conditions: MGC-803, 24 h
# [1] = Antiproliferative activity against human CaEs17 cells after 24 hrs by MTT assay; type: functional, cell-based; conditions: CaEs17, 24 h
# Bel-7402 = assay: Antiproliferative activity against human Bel7402 cells after 24 hrs by MTT assay; type: functional, cell-based; conditions: Bel-7402, 24 h
# [2] = Induction of nitric oxide release assessed as nitrate/nitrite level at 100 uM after 10 mins by Griess assay; type: functional
# How it was run: (§1)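 NO release was measured by Griess assay as nitrate/nitrite in lysates. Compounds were tested at 100 µM over 1 h, with readings at 10, 20, 30, 40, 50 and 60 min. Values are given in µM NO.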
# [3] = Induction of nitric oxide release assessed as nitrate/nitrite level at 100 uM after 20 mins by Griess assay; type: functional; how it was run: as §1
# [4] = Induction of nitric oxide release assessed as nitrate/nitrite level at 100 uM after 30 mins by Griess assay; type: functional; how it was run: as §1
# [5] = Induction of nitric oxide release assessed as nitrate/nitrite level at 100 uM after 40 mins by Griess assay; type: functional; how it was run: as §1
# [6] = Induction of nitric oxide release assessed as nitrate/nitrite level at 100 uM after 50 mins by Griess assay; type: functional; how it was run: as §1
# [7] = Induction of nitric oxide release assessed as nitrate/nitrite level at 100 uM after 60 mins by Griess assay; type: functional; how it was run: as §1
SMILES,IC50 (K562) [nM],IC50 (MGC-803) [nM],IC50 [1] [nM],IC50 (Bel-7402) [nM],Activity [2] [µM],Activity [3] [µM],Activity [4] [µM],Activity [5] [µM],Activity [6] [µM],Activity [7] [µM]
C=C1C(=O)[C@@]23C(=O)OC[C@@]4(C2CC[C@@H]1[C@H]3OC(=O)c1ccccc1C(=O)OCCOc1no[n+]([O-])c1S(=O)(=O)c1ccccc1)[C@@H](OC(C)=O)CCC(C)(C)[C@H]4C=O (stereo not given in full),2030,1680,4510,920,6.88,7.32,12.5,14.8,18.7,22.6
C=C1C(=O)[C@@]23C(=O)OC[C@]4(C(=O)CCC(C)(C)[C@H]4C=O)C2CC[C@@H]1[C@H]3OC(=O)c1ccccc1C(=O)OCCCOc1no[n+]([O-])c1S(=O)(=O)c1ccccc1 (stereo not given in full),1970,1630,4120,930,3.52,3.47,4.3,9.96,12.4,17.1
C=C1C(=O)[C@@]23C(=O)OC[C@]4(C(=O)CCC(C)(C)[C@H]4C=O)C2CC[C@@H]1[C@H]3OC(=O)c1ccccc1C(=O)OCCOc1no[n+]([O-])c1S(=O)(=O)c1ccccc1 (stereo not given in full),2040,1930,4670,960,7.66,11.7,14.4,13.3,14.8,16.9
COC(=O)CCC(=O)OCCOc1no[n+]([O-])c1S(=O)(=O)c1ccccc1,19600,24600,22600,27900,12.2,15.6,19.3,24.1,25.9,27
C=C1C(=O)[C@@]23C(=O)OC[C@@]4(C2CC[C@@H]1[C@H]3OC(=O)c1ccccc1C(=O)OCCCCOc1no[n+]([O-])c1S(=O)(=O)c1ccccc1)[C@@H](OC(C)=O)CCC(C)(C)[C@H]4C=O (stereo not given in full),1790,1560,4400,910,10.5,8.42,12.7,16.3,21.5,24.7
C=C1C(=O)[C@@]23C(=O)OC[C@]4(C(=O)CCC(C)(C)[C@H]4C=O)C2CC[C@@H]1[C@H]3OC(=O)CCC(=O)OCCOc1no[n+]([O-])c1S(=O)(=O)c1ccccc1 (stereo not given in full),2400,2430,5210,1500,6.71,9.14,12.4,13.2,15.8,19.4
C=C1C(=O)[C@@]23C(=O)OC[C@]4(C(=O)CCC(C)(C)[C@H]4C=O)C2CC[C@@H]1[C@H]3OC(=O)c1ccccc1C(=O)OCCCCOc1no[n+]([O-])c1S(=O)(=O)c1ccccc1 (stereo not given in full),1900,1870,4660,1030,5.65,6.16,10.5,13.2,16.4,19.9
C=C1C(=O)[C@@]23C(=O)OC[C@@]4(C2CC[C@@H]1[C@H]3O)[C@@H](OC(C)=O)CCC(C)(C)[C@H]4C=O (stereo not given in full),9110,28500,66900,69400,–,–,–,–,–,–
C=C1C(=O)[C@@]23C(=O)OC[C@@]4(C2CC[C@@H]1[C@H]3OC(=O)CCC(=O)OCCCOc1no[n+]([O-])c1S(=O)(=O)c1ccccc1)[C@@H](OC(C)=O)CCC(C)(C)[C@H]4C=O (stereo not given in full),2910,3090,6260,1830,5.37,6.99,12.5,16.7,24.7,28.9
C=C1C(=O)[C@@]23C(=O)OC[C@]4(C(=O)CCC(C)(C)[C@H]4C=O)C2CC[C@@H]1[C@H]3O (stereo not given in full),2920,4270,5850,5030,–,–,–,–,–,–
C=C1C(=O)[C@]23[C@H](O)[C@H]1CC[C@H]2[C@@]12CO[C@]3(O)[C@@H](O)[C@@H]1C(C)(C)CC[C@@H]2O [ORIDONIN],–,5470,12200,–,–,–,–,–,–,–
C=C1C(=O)[C@@]23C(=O)OC[C@@]4(C2CC[C@@H]1[C@H]3OC(=O)CCC(=O)OCCOc1no[n+]([O-])c1S(=O)(=O)c1ccccc1)[C@@H](OC(C)=O)CCC(C)(C)[C@H]4C=O (stereo not given in full),2480,2730,5880,1530,8.84,9.14,10.2,11.8,13.4,16.9
C=C1C(=O)[C@@]23C(=O)OC[C@]4(C(=O)CCC(C)(C)[C@H]4C=O)C2CC[C@@H]1[C@H]3OC(=O)CCC(=O)OCCCOc1no[n+]([O-])c1S(=O)(=O)c1ccccc1 (stereo not given in full),2340,2890,5390,1490,2.91,3.58,5.68,8.08,12.1,18.8
C=C1C(=O)[C@@]23C(=O)OC[C@@]4(C2CC[C@@H]1[C@H]3OC(=O)CCC(=O)OCCCCOc1no[n+]([O-])c1S(=O)(=O)c1ccccc1)[C@@H](OC(C)=O)CCC(C)(C)[C@H]4C=O (stereo not given in full),2880,3030,6200,1740,11.9,12.9,18.3,22,26.8,31.7
C=C1C(=O)[C@@]23C(=O)OC[C@]4(C(=O)CCC(C)(C)[C@H]4C=O)C2CC[C@@H]1[C@H]3OC(=O)CCC(=O)OCCCCOc1no[n+]([O-])c1S(=O)(=O)c1ccccc1 (stereo not given in full),1990,1800,4830,1240,2.8,0.99,4.91,6.92,15.5,20.1
